Measured values reported in ChEMBL document CHEMBL1128261, “Synthesis and biological activity of thiazolylindolequinones, analogues of the natural product BE 10988” (J Med Chem, 1995).

Assays:
[1] = test system: SK-BR-3; assay: The IC50 value was measured on human breast cancer cell line SK-BR-3.; assay type: functional, cell-based
Method in brief: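 SKBr3 breast cancer cells were seeded at 10^4 cells/well for exponential growth over 4 days. Graded compound concentrations were added 2 h after plating (4 wells per concentration), with continuous exposure for 4 days and MTT growth readout. Each experiment was done at least twice, and IC50 was derived from the cumulative data.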

[2] = test system: V79; assay: The IC50 value was measured on V79 cells in the presence of air using MTT assay.; assay type: functional, cell-based; conditions: Cricetulus griseus
Method in brief: (§1)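 V79 Chinese hamster cells were exposed to drug under aerobic (air) or hypoxic (N2) conditions. After the drug was removed, cells proliferated for 3 days before MTT assay. IC50 is the concentration killing 50% of cells under the initial treatment condition.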

[3] = test system: V79; assay: The IC50 value was measured on V79 cells in the presence of nitrogen using MTT assay.; assay type: functional, cell-based; conditions: Cricetulus griseus; method in brief: as §1
[4] = Ratio of IC50 against V79 cells in the presence of air to that of nitrogen.; assay type: functional

SMILES | IC50 [1] [µM] | IC50 [2] [µM] | IC50 [3] [µM] | Ratio [4]
Cn1cc(-c2csc(C(N)=O)n2)c2c1C(=O)C=C(N)C2=O | 4.1 | 5.5 | 4.1 | 1.3
CCOC(=O)c1nc(-c2cn(C)c3c2C(=O)C(OC)=CC3=O)cs1 | 16.9 | 38.7 | 60.9 | 0.64
CCOC(=O)c1coc(-c2cn(C)c3c2C(=O)C(OC)=CC3=O)n1 | 4.8 | 51.7 | 46 | 1.1
CCOC(=O)c1csc(-c2cn(C)c3c2C(=O)C(OC)=CC3=O)n1 | 27.8 | 423 | 345 | 1.2
COC1=CC(=O)c2c(c(-c3nc(C)cs3)cn2C)C1=O | 1.4 | 72.9 | 47.7 | 1.5
Cc1csc(-c2cn(C)c3c2C(=O)C(=N)C=C3O)n1 | 0.73 | 10.3 | 6 | 1.7
Cn1cc(-c2nc(C(N)=O)cs2)c2c1C(=O)C=C(N)C2=O | 8.7 | 6.2 | 5.1 | 1.2
O=C1c2c(O)ccc(O)c2C(=O)c2c(NCCNCCO)ccc(NCCNCCO)c21 [MITOXANTRONE] | 0.016 |  |  | 
